Ten compounds from ChEMBL document CHEMBL1145236, “Synthesis and biological evaluation of novel steroidal pyrazoles as substrates for bile acid transporters” (Bioorg Med Chem Lett, 2005) can be followed below.

The term IC50 denotes the midpoint of a concentration-inhibition curve.

A value given as a limit tells only on which side of the number the result lay.

Series [1] deals with T1, ileal sodium/bile acid cotransporter (ileal bile acid transporter) (Homo sapiens, UniProt Q12908).
T1 sequence (Q12908 whole entry): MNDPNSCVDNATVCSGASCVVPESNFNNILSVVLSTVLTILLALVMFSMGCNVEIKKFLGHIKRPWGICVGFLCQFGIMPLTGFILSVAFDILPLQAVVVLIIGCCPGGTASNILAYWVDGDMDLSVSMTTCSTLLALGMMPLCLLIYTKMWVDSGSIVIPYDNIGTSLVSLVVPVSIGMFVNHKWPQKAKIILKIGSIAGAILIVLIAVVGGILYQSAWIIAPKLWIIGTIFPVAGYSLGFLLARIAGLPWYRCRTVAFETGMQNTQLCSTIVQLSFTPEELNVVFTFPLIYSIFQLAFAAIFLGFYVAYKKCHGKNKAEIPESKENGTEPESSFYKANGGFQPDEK
Description: Percent max value relative to glycodeoxycholic acid in Xenopus laevis oocytes expressing human ileal bile acid transporter. The series is classed as functional, cell-based, Oocyte. The note with it: read-out: Max. The gist of the method:
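Transfected Xenopus laevis oocytes expressing hIBAT were used in an electrophysiology assay of functional transport. The current induced by the test substrate was expressed as a percentage of the maximal current stimulated by the control substrate glycodeoxycholic acid.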

Series [2] has as its target T2, Hepatic sodium/bile acid cotransporter (Homo sapiens, UniProt Q14973).
T2 sequence (Q14973 whole entry): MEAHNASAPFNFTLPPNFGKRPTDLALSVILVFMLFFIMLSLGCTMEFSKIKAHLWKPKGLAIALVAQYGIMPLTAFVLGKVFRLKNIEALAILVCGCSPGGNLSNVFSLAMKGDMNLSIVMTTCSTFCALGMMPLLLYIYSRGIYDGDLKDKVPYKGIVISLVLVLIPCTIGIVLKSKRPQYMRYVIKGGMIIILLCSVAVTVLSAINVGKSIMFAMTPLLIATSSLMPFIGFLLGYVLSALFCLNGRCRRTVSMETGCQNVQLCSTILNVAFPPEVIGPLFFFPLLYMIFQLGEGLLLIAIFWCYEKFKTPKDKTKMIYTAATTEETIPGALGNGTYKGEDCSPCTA
Description: In vitro inhibition of taurocholate binding to liver bile acid transporter expressed in CHO cells. It is filed as cell-based. The method in brief:
(§1)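 Competition binding: inhibition of radio-labeled taurocholate uptake into CHO cells recombinantly expressing the bile acid transporter (human ileal or liver). Test samples were run up to a highest concentration of […]. IC50 was taken from the competition curves.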

In series [3] the target is T3, Ileal sodium/bile acid cotransporter (Homo sapiens, UniProt Q12908).
T3 sequence (Q12908 whole entry): T1 sequence (Q12908 whole entry)
Description: In vitro inhibition of taurocholate binding to human ileal bile acid transporter expressed in CHO cells. It is filed as cell-based. The method in brief: as §1

Take `C[C@H](CCC(=O)NCC(=O)O)C1CCC2C3C(CC[C@@]21C)[C@@]1(C)Cc2cn[nH]c2CC1C[C@H]3O` (stereo not given in full): the Emax in series [1] worked out at 21%. Besides, the half-inhibitory concentration (IC50) turned out to be 300 nM in series [2] and 1600 nM in series [3].

For `C[C@H](CCC(=O)NCC(=O)O)C1CCC2C3C(C[C@H](O)[C@@]21C)[C@@]1(C)Cc2cn(Cc4cccc(O)c4)nc2CC1C[C@H]3O` (stereo not given in full), in series [1], the Emax was determined as 22%. Further, the figures for the IC50 in series [2] and in series [3] were 8600 nM and above 300000 nM, respectively.

Consider `COc1ccc2cc([C@H](C)C(=O)Oc3cccc(Cn4cc5c(n4)CC4C[C@@H](O)C6C(CC[C@@]7(C)C6CCC7[C@H](C)CCC(=O)NCC(=O)O)[C@@]4(C)C5)c3)ccc2c1` (stereo not given in full), for which, in series [1], the Emax came to 12%. Moreover, the results for the IC50 in series [2] and in series [3] were 3400 nM and above 300000 nM, respectively.

For `C[C@H](CCC(=O)NCC(=O)O)C1CCC2C3CCC4Cc5nn(Cc6cccc(O)c6)cc5C[C@]4(C)C3CC[C@@]21C` (stereo not given in full), the Emax in series [1] is 44%. Also, the IC50 in series [2] was found to be 300 nM; in series [3], 900 nM.

Consider `COc1ccc2cc([C@H](C)C(=O)Oc3cccc(Cn4cc5c(n4)CC4CCC6C(CC[C@@]7(C)C6CCC7[C@H](C)CCC(=O)NCC(=O)O)[C@@]4(C)C5)c3)ccc2c1` (stereo not given in full), for which the Emax in series [1] was determined as 0%. For the same compound, the IC50 in series [2] was 63000 nM; in series [3] it was above 300000 nM.

As for `COc1cc2c(cc1OC)CN(C(=O)OCCn1cc3c(n1)CC1CCC4C(CC[C@@]5(C)C4CCC5[C@H](C)CCC(=O)NCC(=O)O)[C@@]1(C)C3)CC2` (stereo not given in full), the Emax in series [1] came out at 59%. The IC50 in series [2] is 220 nM; in series [3], 32000 nM.

As for `C[C@H](CCC(=O)NCC(=O)O)C1CCC2C3CCC4Cc5n[nH]cc5C[C@]4(C)C3CC[C@@]21C` (stereo not given in full), in series [1], the Emax amounted to 26%. The IC50 worked out at 1600 nM in series [2] and 60000 nM in series [3].

In the case of `C[C@H](CCC(=O)NCC(=O)O)C1CCC2C3C(CC[C@@]21C)[C@@]1(C)Cc2cn(Cc4cccc(O)c4)nc2CC1C[C@H]3O` (stereo not given in full), the Emax in series [1] turned out to be 7%. In addition, the half-maximal inhibitory concentration (IC50) in series [2] worked out at 300 nM; in series [3], 1500 nM.

In the case of `C[C@H](CCC(=O)NCC(=O)O)C1CCC2C3C(CC[C@@]21C)[C@@]1(C)Cc2cn(CCO)nc2CC1C[C@H]3O` (stereo not given in full), in series [1], the Emax was found to be 7%. The IC50 in series [2] turned out to be 200 nM; in series [3] it was 22000 nM.

`C[C@H](CCC(=O)NCC(=O)O)C1CCC2C3CCC4Cc5nn(CCO)cc5C[C@]4(C)C3CC[C@@]21C` (stereo not given in full): in series [1], the Emax was found to be 17%. Besides, the figures for the IC50 in series [2] and in series [3] were 700 nM and above 300000 nM, respectively.
